From PubChem BioAssay
The full list was thinned out, with hits kept by preference.
IDH1 R132H inh – blocks human IDH1 R132H reductase activity | O75874 | diaphorase/resazurin fluorescence, 60 min | inhibition, % at 10 µM | 70,000 compounds, 0.18% hits; in the data active means inhibition above about 34%; inconclusive means no clear call, values can overlap the other calls; inactive means below about 11%
T cruzi growth-1 – T. cruzi proliferation inhibition; 77,000 compounds, 5.9% hits; inhibition, % at 8.34 µM; T. cruzi beta-gal in NIH3T3, GalScreen luminescence, 90 h; AID 624255;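 active means mean inhibition above about 93%, with at least 55% of replicates each passing it, limit read from the data, passing the limit was not always enough; inconclusive means only one of those two conditions holds; inactive means neither condition holds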
GASC1 inh – KDM4C (human) demethylase inhibition; Q9H3R0; AID 720574; 96,000 compounds, 0.15% hits; GST-KDM4C 2-372, H3K9me3 peptide, LANCE TR-FRET; inhibition, % at 12.5 µM;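 active means mean replicate inhibition above about 25%, with at least 55% of replicates also reaching it, limit read from the data, passing the limit was not always enough; inconclusive means only one of those two conditions met; inactive means neither condition met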
Target sequence (Q9H3R0 2-372 limits assumed): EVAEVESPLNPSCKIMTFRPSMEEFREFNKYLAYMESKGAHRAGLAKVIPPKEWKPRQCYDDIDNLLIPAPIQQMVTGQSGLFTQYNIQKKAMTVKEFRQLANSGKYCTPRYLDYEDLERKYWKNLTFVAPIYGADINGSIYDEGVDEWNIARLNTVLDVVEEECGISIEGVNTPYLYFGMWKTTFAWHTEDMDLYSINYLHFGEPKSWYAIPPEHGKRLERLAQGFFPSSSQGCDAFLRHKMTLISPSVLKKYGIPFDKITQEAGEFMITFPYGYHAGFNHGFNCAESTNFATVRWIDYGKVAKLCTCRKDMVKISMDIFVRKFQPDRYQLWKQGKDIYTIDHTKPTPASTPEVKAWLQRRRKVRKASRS
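Compound: one test concentration per compound; Material: GST-GASC-1 enzyme fragment 2-372; Amount: GASC-1 enzyme at 10 nM final in reaction; Also added: H3K9me3 peptide substrate, Fe(II), 2-oxoglutarate; Technique: LANCE TR-FRET; Times: 30 min demethylation and 1 h detection at room temperature.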
T cruzi growth-2 – blocks T. cruzi growth in NIH3T3 host cells | inhibition, % at 8.35 µM | 5,600 compounds, 72% hits | shares compounds with T cruzi growth-1 | T. cruzi beta-gal in NIH3T3, GalScreen luminescence, 90 h | AID 651739;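 active means mean replicate inhibition above about 95% and at least 55% of replicates individually reaching it, limit read from the data; inconclusive means only one of the two criteria is met; inactive means neither criterion is met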
T cruzi growth-3 – inhibitors of T. cruzi proliferation. inhibition, % at 2.09 µM. 5,600 compounds, 21% hits. AID 651740. shares compounds with T cruzi growth-1. T. cruzi beta-gal in NIH3T3, GalScreen luminescence, 90 h;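 active means mean inhibition above about 95%, with at least 55% of replicates also reaching it, limit read from the data; inconclusive means meets just one of the two conditions; inactive means meets neither condition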
3T3 cytotox – kills mouse NIH/3T3 fibroblasts | shares compounds with T cruzi growth-1 | NIH/3T3 viability, CellTiter-Glo ATP luminescence, 90 h | cytotoxicity (signal decrease), % at 8.35 µM | 5,600 compounds, 14% hits | AID 651742;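 active means mean signal decrease across replicates above about 35% based on untreated-well scatter, with enough replicates individually passing, limit read from the data; inconclusive means no rule stated though some were filed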
3T3 cytotox 2 – cytotoxicity in mouse NIH/3T3 fibroblasts. shares compounds with T cruzi growth-1. NIH/3T3 viability, CellTiter-Glo ATP luminescence, 90 h. inhibition, % at 24.9 µM. 5,600 compounds, 56% hits;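 active means mean loss of cell viability signal at or above a set limit, and enough replicates individually reaching it; inconclusive means meets only the mean limit or only the replicate share; inactive means meets neither condition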
Of the large screens only hits and unclear results are named; the others gave an inactive call (follow-up assays come after a bar, where shown).

C[C@@H]1CCCCO[C@H](CN(C)Cc2ccc3c(c2)OCO3)[C@H](C)CN([C@@H](C)CO)C(=O)c2cc(NC(=O)Nc3ccc(F)cc3)ccc2O1	T cruzi growth-1 105 (no result: IDH1 R132H inh) | T cruzi growth-2 105 | T cruzi growth-3 103 | 3T3 cytotox inactive | 3T3 cytotox 2 104
O=C(C[C@@H]1CC[C@H]2[C@@H](COC[C@H](O)CN2Cc2ccc(Oc3ccccc3)cc2)O1)N1CCN(c2ccccc2)CC1	T cruzi growth-1 130 (no result: IDH1 R132H inh) | T cruzi growth-2 102 | T cruzi growth-3 inactive | 3T3 cytotox 38 | 3T3 cytotox 2 101
CN(C)CC(=O)N1[C@H](C#N)[C@@H](c2ccc(C#CC3CC3)cc2)[C@H]1CO	none (no result: IDH1 R132H inh)
O=C(C[C@@H]1CC[C@H]2[C@@H](COC[C@@H](O)CN2Cc2ccc(Oc3ccccc3)cc2)O1)N1CCOCC1	none (no result: IDH1 R132H inh)
CN(C)C(=O)c1cccc(-c2ccc([C@@H]3[C@H]4CN(C(=O)C5CCCC5)CCCCN4[C@H]3CO)cc2)c1	none (no result: IDH1 R132H inh, GASC1 inh)
C[C@@H]1CN([C@H](C)CO)C(=O)c2cc(C#CCN(C)C)cnc2O[C@H]1CN(C)S(=O)(=O)c1ccccc1	none
C[C@@H]1CN([C@H](C)CO)C(=O)c2cc(NS(=O)(=O)c3cccs3)ccc2O[C@@H](C)CCCCO[C@@H]1CN(C)C(=O)c1ccccc1	none
CC(C)NC(=O)N1CCCCN2[C@H](CO)[C@H](c3ccc(C#C[C@@H](C)O)cc3)[C@@H]2C1	none (no result: IDH1 R132H inh)
O=C(CCN1CCCCC1)N[C@@H]1CC[C@@H](CCn2cc(-c3ccc(F)cc3)nn2)O[C@H]1CO	none
CN(C)c1ccc2c(c1)[C@@H]1C[C@@H](CC(=O)N3CCCCC3)O[C@H](CO)[C@@H]1O2	none (no result: IDH1 R132H inh, T cruzi growth-1)
C[C@H]1CN([C@@H](C)CO)C(=O)Cc2cc(NC(=O)Cc3cn(C)c4ccccc34)ccc2O[C@@H]1CN(C)Cc1ccc(-c2ccccc2)cc1	T cruzi growth-1 98.4 | T cruzi growth-2 103.3 | T cruzi growth-3 inactive | 3T3 cytotox inactive | 3T3 cytotox 2 inactive
Cc1ccc(S(=O)(=O)Nc2ccc3c(c2)C(=O)N([C@@H](C)CO)C[C@H](C)[C@H](CN(C)S(=O)(=O)c2ccccc2)OCCCC[C@H](C)O3)cc1	T cruzi growth-1 111.3 (no result: IDH1 R132H inh) | T cruzi growth-2 106.3 | T cruzi growth-3 inactive | 3T3 cytotox inactive | 3T3 cytotox 2 inactive
CO[C@H]1CN(C)C(=O)c2ccc(NC(=O)Nc3cccc(Cl)c3)cc2OC[C@H](C)N(C(=O)Nc2c(C)noc2C)C[C@H]1C	none
Cc1ccc(S(=O)(=O)Nc2ccc3c(c2)C(=O)N([C@@H](C)CO)C[C@H](C)[C@H](CN(C)S(=O)(=O)c2ccccc2)OCCCC[C@@H](C)O3)cc1	T cruzi growth-1 105.0 (no result: IDH1 R132H inh) | T cruzi growth-2 106.2 | T cruzi growth-3 inactive | 3T3 cytotox inactive | 3T3 cytotox 2 52.6
C[C@H](CO)N1C[C@H](C)[C@@H](CN(C)S(=O)(=O)c2ccccc2)Oc2ccc(NC(=O)Cc3cn(C)c4ccccc34)cc2CC1=O	none
C[C@@H]1CN([C@H](C)CO)C(=O)c2cc(N(C)C)ccc2O[C@@H](C)CCCCO[C@@H]1CN(C)Cc1ccc(C(F)(F)F)cc1	T cruzi growth-1 inconclusive (no result: IDH1 R132H inh) | T cruzi growth-2 108.7 | T cruzi growth-3 inactive | 3T3 cytotox inactive | 3T3 cytotox 2 107.0
C[C@@H]1CN([C@H](C)CO)C(=O)c2cc(-c3cccnc3)cnc2O[C@H]1CN(C)Cc1ccc(Oc2ccccc2)cc1	none
CO[C@@H]1CN(C)C(=O)c2ccc(NS(C)(=O)=O)cc2OC[C@H](C)N(C(=O)C2CCOCC2)C[C@H]1C	none
C[C@H](CO)N1C[C@H](C)[C@H](CN(C)Cc2ccc(Oc3ccccc3)cc2)Oc2ncc(-c3cccnc3)cc2C1=O	none
C[C@@H]1CCCCO[C@H](CN(C)C(=O)Cc2ccccc2)[C@H](C)CN([C@H](C)CO)C(=O)c2cc(NC(=O)Nc3ccc(F)cc3)ccc2O1	T cruzi growth-1 103 | T cruzi growth-2 107 | T cruzi growth-3 108 | 3T3 cytotox inactive | 3T3 cytotox 2 inactive
O=C(COc1ccc([N+](=O)[O-])cc1)Nc1ccc2oc(-c3ccccc3Cl)nc2c1	none (no result: T cruzi growth-1, GASC1 inh)
CNC[C@@H]1OCCCC[C@H](C)Oc2ccc(NC(=O)NC3CCCCC3)cc2C(=O)N([C@@H](C)CO)C[C@@H]1C	T cruzi growth-1 111 | T cruzi growth-2 inactive | T cruzi growth-3 inactive | 3T3 cytotox inactive | 3T3 cytotox 2 inactive
COc1ccc(S(=O)(=O)Nc2ccc3c(c2)C(=O)N([C@H](C)CO)C[C@@H](C)[C@H](CN(C)S(=O)(=O)c2ccc(OC)cc2)OCCCC[C@@H](C)O3)cc1	T cruzi growth-1 inconclusive | T cruzi growth-2 102 | T cruzi growth-3 inactive | 3T3 cytotox inactive | 3T3 cytotox 2 inactive
CN1CCN(C(=O)C[C@@H]2C=C[C@H](NC(=O)Nc3ccccc3F)[C@@H](CO)O2)CC1	none
CCCC#Cc1ccc([C@@H]2[C@@H](C#N)N(C(=O)C3CCCC3)[C@H]2CO)cc1	T cruzi growth-1 102 (no result: IDH1 R132H inh) | T cruzi growth-2 96 | T cruzi growth-3 102 | 3T3 cytotox inactive | 3T3 cytotox 2 39
COc1ccc(NC(=O)Nc2ccc3c(c2)C(=O)N([C@@H](C)CO)C[C@@H](C)[C@H](CN(C)S(=O)(=O)c2ccc(Cl)cc2)OCCCC[C@@H](C)O3)cc1	T cruzi growth-1 113.1 | T cruzi growth-2 106.8 | T cruzi growth-3 106.8 | 3T3 cytotox inactive | 3T3 cytotox 2 inactive
C/C=C/c1ccc([C@@H]2[C@H](CO)N(C(=O)C3CC3)[C@H]2CN(CC)C(C)=O)cc1	T cruzi growth-1 100.0 (no result: IDH1 R132H inh) | T cruzi growth-2 inactive | T cruzi growth-3 inactive | 3T3 cytotox inactive | 3T3 cytotox 2 inactive
C[C@H](CO)N1C[C@H](C)[C@H](CN(C)S(=O)(=O)c2ccccc2C#N)OCc2cnnn2CCCC1=O	none (no result: T cruzi growth-1)
C[C@H]1CN([C@@H](C)CO)C(=O)c2cc(NS(=O)(=O)c3ccccc3)ccc2O[C@@H]1CN(C)Cc1ccc(Cl)c(Cl)c1	none (no result: IDH1 R132H inh, T cruzi growth-1)
COc1ccc(NC(=O)Nc2ccc3c(c2)C(=O)N([C@@H](C)CO)C[C@H](C)[C@@H](CN(C)CC2CCCCC2)OCCCC[C@H](C)O3)cc1	none (no result: IDH1 R132H inh)
C[C@@H]1CCCCO[C@@H](CN(C)Cc2ccc(C(F)(F)F)cc2)[C@H](C)CN([C@H](C)CO)C(=O)c2cc(NS(=O)(=O)c3ccc(Cl)cc3)ccc2O1	none
COc1ccc(NC(=O)Nc2cccc3c2O[C@@H](CN(C)Cc2ccccc2)[C@H](C)CN([C@@H](C)CO)C3=O)cc1	none
